Test results from ChEMBL document CHEMBL1153792, “Synthesis, characterization and evaluation of antibacterial activity of some thiazolo[3,2-b][1,2,4]triazole incorporating diphenylsulfone moieties” (2009).
Values after ≈ are worked out from the molar mass of the structure shown.

Key:
Type in all cases: functional
[1] = system: Enterococcus faecalis; assay: Antimicrobial activity against Enterococcus faecalis ATCC 19433 after 18 to 24 hrs by liquid broth method
Summary of the method: (§1)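 Serial twofold dilution in Mueller–Hinton broth in 96-well format. Compounds were dissolved in DMSO and tested at final levels of 1024, 512, 256, 128, 64, 32, 16, 8, 4 and 2. Inoculum was a 0.5 McFarland suspension. Plates were incubated at 37 °C for 18–24 h. MIC was read by eye as the lowest concentration clearly inhibiting growth.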

[2] = system: Escherichia coli; assay: Antimicrobial activity against Escherichia coli ATCC 11775 after 18 to 24 hrs by liquid broth method; summary of the method: as §1
[3] = system: Staphylococcus aureus; assay: Antimicrobial activity against Staphylococcus aureus ATCC 12600 after 18 to 24 hrs by liquid broth method; summary of the method: as §1
[4] = system: Acinetobacter baumannii; assay: Antimicrobial activity against Acinetobacter baumannii ATCC 19606 after 18 to 24 hrs by liquid broth method; summary of the method: as §1
[5] = system: Bacillus cereus; assay: Antimicrobial activity against Bacillus cereus ATCC 14579 after 18 to 24 hrs by liquid broth method; summary of the method: as §1
[6] = system: Staphylococcus epidermidis; assay: Antimicrobial activity against Staphylococcus epidermidis ATCC 14990 after 18 to 24 hrs by liquid broth method; summary of the method: as §1
[7] = system: Pseudomonas aeruginosa; assay: Antimicrobial activity against Pseudomonas aeruginosa ATCC 9027 after 18 to 24 hrs by liquid broth method; summary of the method: as §1
[8] = system: Citrobacter freundii; assay: Antimicrobial activity against Citrobacter freundii ATCC 8090 after 18 to 24 hrs by liquid broth method; summary of the method: as §1

Row | Compound | MIC [1] | MIC [2] | MIC [3] | MIC [4] | MIC [5] | MIC [6] | MIC [7] | MIC [8]
1 | O=C(CSc1nnc(-c2ccc(S(=O)(=O)c3ccccc3)cc2)[nH]1)c1ccccc1 | 256 µg/mL (≈ 588 µM) | 64 µg/mL (≈ 147 µM) | 64 µg/mL (≈ 147 µM) | 64 µg/mL (≈ 147 µM) | 128 µg/mL (≈ 294 µM) | 64 µg/mL (≈ 147 µM) | 128 µg/mL (≈ 294 µM) | 128 µg/mL (≈ 294 µM)
2 | O=S(=O)(c1ccc(Cl)cc1)c1ccc(-c2nc3scc(-c4ccc(Br)cc4)n3n2)cc1 | > 1020 µg/mL | > 1020 µg/mL | 512 µg/mL (≈ 964 µM) | 128 µg/mL (≈ 241 µM) | > 1020 µg/mL | > 1020 µg/mL | > 1020 µg/mL | > 1020 µg/mL
3 | O=C(CSc1nnc(-c2ccc(S(=O)(=O)c3ccc(Br)cc3)cc2)[nH]1)c1ccc(Br)cc1 | 128 µg/mL (≈ 216 µM) | 64 µg/mL (≈ 108 µM) | 128 µg/mL (≈ 216 µM) | 64 µg/mL (≈ 108 µM) | 256 µg/mL (≈ 431 µM) | 64 µg/mL (≈ 108 µM) | 128 µg/mL (≈ 216 µM) | 128 µg/mL (≈ 216 µM)
4 | O=S(=O)(c1ccc(Br)cc1)c1ccc(-c2nc3scc(-c4ccccc4)n3n2)cc1 | 256 µg/mL (≈ 516 µM) | 64 µg/mL (≈ 129 µM) | 128 µg/mL (≈ 258 µM) | 64 µg/mL (≈ 129 µM) | 256 µg/mL (≈ 516 µM) | 64 µg/mL (≈ 129 µM) | 128 µg/mL (≈ 258 µM) | 128 µg/mL (≈ 258 µM)
5 | O=C(CSc1nnc(-c2ccc(S(=O)(=O)c3ccccc3)cc2)[nH]1)c1ccc(Br)cc1 | 512 µg/mL (≈ 995 µM) | 512 µg/mL (≈ 995 µM) | 512 µg/mL (≈ 995 µM) | 512 µg/mL (≈ 995 µM) | 512 µg/mL (≈ 995 µM) | 512 µg/mL (≈ 995 µM) | 512 µg/mL (≈ 995 µM) | 512 µg/mL (≈ 995 µM)
6 | O=S(=O)(c1ccc(Br)cc1)c1ccc(-c2nc3scc(-c4ccc(Br)cc4)n3n2)cc1 | 256 µg/mL (≈ 445 µM) | 64 µg/mL (≈ 111 µM) | 128 µg/mL (≈ 222 µM) | 64 µg/mL (≈ 111 µM) | 256 µg/mL (≈ 445 µM) | 64 µg/mL (≈ 111 µM) | 128 µg/mL (≈ 222 µM) | 128 µg/mL (≈ 222 µM)
7 | O=S(=O)(c1ccccc1)c1ccc(-c2nc3scc(-c4ccccc4)n3n2)cc1 | 512 µg/mL (≈ 1230 µM) | 64 µg/mL (≈ 153 µM) | 128 µg/mL (≈ 307 µM) | 64 µg/mL (≈ 153 µM) | 512 µg/mL (≈ 1230 µM) | 64 µg/mL (≈ 153 µM) | 128 µg/mL (≈ 307 µM) | 128 µg/mL (≈ 307 µM)
8 | O=S(=O)(c1ccc(Br)cc1)c1ccc(-c2nnc(S)[nH]2)cc1 | 256 µg/mL (≈ 646 µM) | 64 µg/mL (≈ 161 µM) | 64 µg/mL (≈ 161 µM) | 64 µg/mL (≈ 161 µM) | 64 µg/mL (≈ 161 µM) | 256 µg/mL (≈ 646 µM) | 128 µg/mL (≈ 323 µM) | 128 µg/mL (≈ 323 µM)
9 | O=C(CSc1nnc(-c2ccc(S(=O)(=O)c3ccc(Br)cc3)cc2)[nH]1)c1ccccc1 | 256 µg/mL (≈ 498 µM) | 64 µg/mL (≈ 124 µM) | 128 µg/mL (≈ 249 µM) | 64 µg/mL (≈ 124 µM) | 128 µg/mL (≈ 249 µM) | 64 µg/mL (≈ 124 µM) | 128 µg/mL (≈ 249 µM) | 128 µg/mL (≈ 249 µM)
10 | O=C(CSc1nnc(-c2ccc(S(=O)(=O)c3ccc(Cl)cc3)cc2)[nH]1)c1ccccc1 | 256 µg/mL (≈ 545 µM) | 64 µg/mL (≈ 136 µM) | 64 µg/mL (≈ 136 µM) | 64 µg/mL (≈ 136 µM) | 64 µg/mL (≈ 136 µM) | 64 µg/mL (≈ 136 µM) | 64 µg/mL (≈ 136 µM) | 128 µg/mL (≈ 272 µM)
11 | O=C(CSc1nnc(-c2ccc(S(=O)(=O)c3ccc(Cl)cc3)cc2)[nH]1)c1ccc(Br)cc1 | 256 µg/mL (≈ 466 µM) | 64 µg/mL (≈ 117 µM) | 64 µg/mL (≈ 117 µM) | 64 µg/mL (≈ 117 µM) | 64 µg/mL (≈ 117 µM) | 64 µg/mL (≈ 117 µM) | 64 µg/mL (≈ 117 µM) | 128 µg/mL (≈ 233 µM)
12 | O=S(=O)(c1ccc(Cl)cc1)c1ccc(-c2nc3scc(-c4ccccc4)n3n2)cc1 | > 1020 µg/mL | 1020 µg/mL (≈ 2270 µM) | > 1020 µg/mL | 512 µg/mL (≈ 1130 µM) | > 1020 µg/mL | > 1020 µg/mL | > 1020 µg/mL | > 1020 µg/mL
13 | O=S(=O)(c1ccccc1)c1ccc(-c2nc3scc(-c4ccc(Br)cc4)n3n2)cc1 | 256 µg/mL (≈ 516 µM) | 64 µg/mL (≈ 129 µM) | 128 µg/mL (≈ 258 µM) | 64 µg/mL (≈ 129 µM) | 128 µg/mL (≈ 258 µM) | 64 µg/mL (≈ 129 µM) | 128 µg/mL (≈ 258 µM) | 128 µg/mL (≈ 258 µM)
14 | O=S(=O)(c1ccc(Cl)cc1)c1ccc(-c2nnc(S)[nH]2)cc1 | > 1020 µg/mL | 1020 µg/mL (≈ 2910 µM) | 1020 µg/mL (≈ 2910 µM) | 256 µg/mL (≈ 728 µM) | 1020 µg/mL (≈ 2910 µM) | 1020 µg/mL (≈ 2910 µM) | 1020 µg/mL (≈ 2910 µM) | > 1020 µg/mL
15 | O=S(=O)(c1ccccc1)c1ccc(-c2nnc(S)[nH]2)cc1 | > 1020 µg/mL | 512 µg/mL (≈ 1610 µM) | 512 µg/mL (≈ 1610 µM) | 256 µg/mL (≈ 807 µM) | 1020 µg/mL (≈ 3230 µM) | > 1020 µg/mL | > 1020 µg/mL | > 1020 µg/mL
16 | CC1(C)S[C@@H]2[C@H](NC(=O)[C@H](N)c3ccccc3)C(=O)N2[C@H]1C(=O)O [AMPICILLIN] | 0.5 µg/mL (≈ 1.43 µM) | – | 0.5 µg/mL (≈ 1.43 µM) | – | – | 0.064 µg/mL (≈ 0.183 µM) | – | 2 µg/mL (≈ 5.72 µM)
17 | CN(C)[C@@H]1C(O)=C(C(N)=O)C(=O)[C@@]2(O)C(O)=C3C(=O)c4c(O)cccc4[C@@](C)(O)[C@H]3C[C@@H]12 [TETRACYCLINE] | 32 µg/mL (≈ 72 µM) | 1.5 µg/mL (≈ 3.38 µM) | 0.19 µg/mL (≈ 0.428 µM) | 1.5 µg/mL (≈ 3.38 µM) | 0.094 µg/mL (≈ 0.212 µM) | 24 µg/mL (≈ 54 µM) | 12 µg/mL (≈ 27 µM) | 1 µg/mL (≈ 2.25 µM)
